Source: PMC3355519 (Journal of Medicinal Chemistry, 2012)

Experiments:
[1] = system: HIV-1 protease D30N/N88D double mutant; details: cited from earlier work
[2] = biological target: HIV-1 PRI47V (Human immunodeficiency virus type 1 group M subtype B, UniProt P04585, C555A/C583A/I535V/L521I/L551I/Q495K); experiment: HIV-1 protease inhibition, fluorogenic p2/NC substrate, I47V mutant; assay type: biochemical
Summary of the method: (§1)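 Recombinant HIV-1 protease (HXB2) carried stabilising substitutions Q7K, L33I, L63I, C67A and C95A, plus the point mutation introduced by site-directed mutagenesis. It was expressed in E. coli BL21(DE3) and purified from inclusion bodies. Enzyme (12-45 nM final) was preincubated 5 min at 37 °C with test compound or DMSO in 0.1 M MES pH 5.6, 0.4 M NaCl, 1 mM EDTA, 5% glycerol. Abz-Thr-Ile-Nle-p-nitro-Phe-Gln-Arg-NH2 started the reaction, read 5 min at ex 340/em 420 nm. Ki = (IC50 − [E]/2)/(1 + [S]/Km).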

[3] = biological target: HIV-1 PRV82A (Human immunodeficiency virus type 1 group M subtype B, UniProt P04585, C555A/C583A/L521I/L551I/Q495K/V570A); experiment: HIV-1 protease inhibition, fluorogenic p2/NC substrate, V82A mutant; assay type: biochemical; details: PRV82A vs PRWT
Summary of the method: as §1

[4] = system: HIV-1LAI; details: against HIV-1LAI; cited from earlier work

SMILES	increase of Ki value compared to wild-type [1]	Ki ([2]; Ki, PRI47V, pH 5.6, 37 °C)	change in the inhibition constant vs wild-type ([2]; PRI47V vs PRWT)	change in the inhibition constant vs wild-type [3]	selectivity index (CC50/EC50) [4]
Cc1c(O)cccc1C(=O)N[C@@H](CSc1ccccc1)[C@H](O)CN1C[C@H]2CCCC[C@H]2C[C@H]1C(=O)NC(C)(C)C [NFV, nelfinavir]	260 fold	–	–	–	–
COc1ccc(S(=O)(=O)N(C[C@H]2CCC(=O)N2)C[C@@H](O)[C@H](Cc2ccccc2)NC(=O)O[C@@H]2C[C@@H]3CCO[C@@H]3C2)cc1 [Compound 1]	–	0.4 nM	less than 2 fold	less than 2 fold	> 3,600
